Screens deposited in PubChem BioAssay by The Scripps Research Institute Molecular Screening Center.
OX1R antag-1 = antagonists of human orexin 1 receptor (OX1R); inhibition, % at 6.6 µM; OX1R-expressing cells, FRET antagonist read-out; AID 485270; 330,000 compounds, 1.8% hits; in the data active = inhibition mostly above about 38%, no sharp cut-off; inactive = mostly below about 40%
GPR7 antagonist = human neuropeptides B/W receptor 1 antagonism; 290,000 compounds, 1.1% hits; GPR7-expressing cells, fluorescence antagonist assay; AID 1861; P48145; inhibition, % at 4.4 µM; in the data active = inhibition above about 16%, passing the limit was not always enough;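 note: cells stimulated with the agonist NPW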
Target sequence (P48145 whole entry, looked up): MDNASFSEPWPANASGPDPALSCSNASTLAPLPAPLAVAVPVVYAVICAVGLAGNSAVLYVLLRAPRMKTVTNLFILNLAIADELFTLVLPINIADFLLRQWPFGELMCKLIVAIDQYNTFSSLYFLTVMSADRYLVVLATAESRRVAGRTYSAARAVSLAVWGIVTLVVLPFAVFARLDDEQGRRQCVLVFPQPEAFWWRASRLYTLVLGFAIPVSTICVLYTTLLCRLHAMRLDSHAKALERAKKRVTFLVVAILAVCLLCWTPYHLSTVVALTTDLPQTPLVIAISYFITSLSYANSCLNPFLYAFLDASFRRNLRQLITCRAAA
TAAR1 agonist = agonists of human TAAR1; AID 624467; activation, % at 3 µM; CHO RD-HGA16 TAAR1, Fluo-8 calcium fluorescence; vehicle wells 0%, saturating PEA agonist 100%; 360,000 compounds, 0.99% hits;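 active = activation above the mean activation of all test compounds in the run plus 3 SD, cut at about 38% in these data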
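Test system: RD-HGA16 (CHO) cells co-expressing Gα16 and hTAAR1 | Doses: Single dose, 3 µM | Schedule: 17-24 h seeding, 75 min 37 °C dye, 30 min RT | Evaluation: % activation from peak over basal fluorescence ratio, DMSO-to-PEA scaled | Technique: Kinetic Fluo-8 calcium fluorescence | Benchmarks: Low control DMSO, high control PEA (EC100)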
CHO parental Ca = counter-screen: ATP calcium response change in parental CHO cells; 330,000 compounds, 0.63% hits; inhibition, % at 5.6 µM; parental CHO-K1, ATP-induced calcium, Fluo-8 fluorescence;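 active = inhibition above that plate's mean sample inhibition plus 3 SD, cut at about 26% in these data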
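Assay system – parental CHO cells · Reagent – ATP stimulus · Detection – intracellular calcium via Fluo-8 no-wash fluorescent dye · Evaluation – percent inhibition of ATP-evoked calcium rise, normalized to controls · Controls – ATP wells versus no-ATP DMSO wells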
TAAR1 antag = antagonists of human TAAR1; AID 624466; inhibition, % at 3 µM; CHO RD-HGA16 TAAR1, Fluo-8 calcium fluorescence, antagonist; 360,000 compounds, 1.5% hits; Q96RJ0;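 active = inhibition above a per-plate cutoff, the mean inhibition of test compounds on that plate plus 3 SD, cut at about 49% in these data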
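Test system – hTAAR1-expressing CHO RD-HGA16 cells, Gα16-coupled · Also added – β-PEA at EC80 concentration, post-compound challenge · Compound – 3 µM, single point · Incubation – dye loading 75 min at 37 °C, then 30 min room temperature · Measured by – Fluo-8 intracellular calcium dye fluorescence, real-time kinetic reads · Benchmarks – vehicle and agonist controls · Replicates – singlicate, one well per test compound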
OX1R antag-2 = blocks the human orexin 1 receptor. O43613. CHO/OX1R cells, Fluo-8 calcium fluorescence, orexin A. inhibition, % at 5 µM. 330,000 compounds, 0.43% hits. AID 434989;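 active = inhibition above its plate's threshold, mean inhibition of all tested compounds on the plate plus 3 SD, cut at about 37% in these data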
Of the large screens only hits and unclear results are named; the others gave an inactive call. An excerpt weighted towards active compounds, which were near 4.6% of everything screened.

Cc1ccc(/C=C2\C(=O)ON=C2c2ccccc2)o1	none
O=C(O)c1ccccc1-c1c2cc(I)c(=O)c(I)c-2oc2c(I)c(O)c(I)cc12	TAAR1 agonist 136.4, CHO parental Ca 77.9, TAAR1 antag 82.9, OX1R antag-2 79.0 (no result: GPR7 antagonist)
COc1ccc(NC(=O)CN(C)C(=O)CCNC(=O)Nc2ccccc2)cc1	none (no result: OX1R antag-1, GPR7 antagonist, CHO parental Ca, OX1R antag-2)
CN(C)C1=NC[C@H](Cc2ccccc2)N1CCCC1CCCCC1	TAAR1 agonist 48 (no result: GPR7 antagonist)
CCOC(=O)C1CCN(C(=O)COc2cc(C)c(Br)cc2C)CC1	CHO parental Ca 54.4, OX1R antag-2 50.0
O=C(N1CCCCCC1)N1CCN(S(=O)(=O)c2cccc([N+](=O)[O-])c2)CC1	OX1R antag-1 52
CC(C)Oc1ccc(F)cc1-c1cc(C(=O)NCc2cc(C(F)(F)F)cc(C(F)(F)F)c2)[nH]n1	none (no result: OX1R antag-1, GPR7 antagonist, CHO parental Ca, OX1R antag-2)
NC(=O)c1sc2nc3c(c(-c4cccs4)c2c1N)CCCC3	none (no result: OX1R antag-1, TAAR1 agonist, CHO parental Ca, TAAR1 antag, OX1R antag-2)
CCc1ccc(OCC(=O)Nc2ccc(-c3cc4ccccc4oc3=O)c(OC)c2)cc1	CHO parental Ca 40
O=C(CNc1cc([N+](=O)[O-])ccc1NCCO)Nc1cccc(S(=O)(=O)N2CCCCC2)c1	none (no result: GPR7 antagonist)
COc1ccc2c(c1)C(NC(=O)C(F)(F)F)CC21CCCCC1 (configuration not stated)	none (no result: OX1R antag-1, GPR7 antagonist, CHO parental Ca, OX1R antag-2)
CCOC(=O)CCCNc1ccc([N+](=O)[O-])cc1[N+](=O)[O-]	OX1R antag-1 71
CC(=O)N1CCOc2ccc(S(=O)(=O)Nc3cccc(C)c3)cc21	none
Cc1cc(-c2cc(NC(=O)Cc3c(C)[nH]c4ccccc34)ccc2Nc2cccnc2)ccc1F	none (no result: OX1R antag-1, GPR7 antagonist, CHO parental Ca, OX1R antag-2)
COc1cc(-c2cc(NC=O)c3ncc(-c4ccccc4)n3c2)cc(OC)c1OC	TAAR1 antag 63 (no result: OX1R antag-1, GPR7 antagonist, CHO parental Ca, OX1R antag-2)
O=S(=O)(NCc1ccncc1)c1ccc(F)c(F)c1	none (no result: OX1R antag-1, GPR7 antagonist, CHO parental Ca, OX1R antag-2)
Cc1ccc(C(=O)N/C(=C\c2ccc(-c3ccc(Cl)cc3)o2)C(=O)NCCCN(C)C)cc1	GPR7 antagonist 27.3
COC(=O)c1sc(N)nc1CCNC(=O)OC(C)(C)C	none (no result: OX1R antag-1, GPR7 antagonist, CHO parental Ca, OX1R antag-2)
CCn1c(=O)n(CC)c2cc(N3CCCC3)c(NC(=O)c3ccccc3)cc21	none
CC(C)n1c(=NC(=O)c2ccco2)c(C#N)cc2c(=O)n3ccccc3cc21	OX1R antag-1 54
CCOC(=O)C1CCCN(C(=O)c2cnn3c(C(F)F)cc(-c4ccc(C)cc4)nc23)C1 (configuration not stated)	GPR7 antagonist 19
O=Nc1ccccn1	none (no result: OX1R antag-1, GPR7 antagonist, CHO parental Ca, OX1R antag-2)
COc1cc(-n2c(C)cc(O)cc2=O)ccc1Cl	none (no result: OX1R antag-1, GPR7 antagonist, CHO parental Ca, OX1R antag-2)
CCOC(=O)C1CCCN(C(=O)COc2ccccc2O)C1 (configuration not stated)	TAAR1 agonist 43.2
O=C(COc1ccccc1/C=C1\SC(=O)NC1=O)Nc1ccccc1	OX1R antag-1 59
Cc1nc2ccc(NS(=O)(=O)c3ccc(F)cc3F)cc2s1	none (no result: GPR7 antagonist)
CN(C)c1ccc(C=C2SC(=S)N(Cc3ccco3)C2=O)cc1	TAAR1 agonist 44, TAAR1 antag 53 (no result: OX1R antag-1, GPR7 antagonist, CHO parental Ca, OX1R antag-2)
CCOC(=O)c1cnc(SCC(=O)Nc2ccc(NC(C)=O)c(OC)c2)nc1N	none
COc1ccc(S(=O)(=O)N2CCCC2CNC(=O)c2cccc(OC)c2)cc1 (configuration not stated)	OX1R antag-1 43 (no result: GPR7 antagonist)
O=C(COc1ccc2ccccc2c1)Nc1ccc(Cc2ccncc2)cc1	OX1R antag-2 59.1
O=C(NCCNC(=O)Nc1ccc(Cl)cc1)Nc1ccc(Cl)cc1	none (no result: OX1R antag-1, GPR7 antagonist, CHO parental Ca, OX1R antag-2)
COc1ccc(CCNc2ncnc3sccc23)cc1OC	CHO parental Ca 76, OX1R antag-2 42
CCc1ccc(/C=C2\SC(=S)N(CCCC(=O)N(CCO)c3ccccc3)C2=O)cc1	none (no result: OX1R antag-1, GPR7 antagonist, CHO parental Ca, OX1R antag-2)
O=C1CCCC(O)=C1N=Nc1c(Cl)cc(C(F)(F)F)cc1Cl	none
